ChEMBL document CHEMBL3745614, “Potent and selective N-(4-sulfamoylphenyl)thiourea-based GPR55 agonists” (Eur J Med Chem, 2016)

What was measured:
[1] = molecular target: T1, G-protein coupled receptor 55 (Homo sapiens, UniProt Q9Y2T6); assay: Agonist activity at human GPR55 expressed in CHOK1 cells at 10 uM by pathHunter beta-arrestin assay relative to LPI; assay type: cell-based; conditions: CHO-K1
In short: (§1)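 PathHunter eXpress GPR55 CHO-K1 β-arrestin kit run per the kit protocol, compounds screened at 10 μM. Luminescence read and expressed as percentage of the signal from bovine liver LPI at 1 μM. Mean with range of two experiments, each done in duplicate.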

[2] = molecular target: Cannabinoid receptor 1 (Homo sapiens) (UniProt P21554); assay: Agonist activity at CBR1 (unknown origin) assessed as [35S]GTPgammaS binding at 10 uM by […] assay relative to control; assay type: functional
Cannabinoid receptor 1 (Homo sapiens), sequence (P21554 whole entry): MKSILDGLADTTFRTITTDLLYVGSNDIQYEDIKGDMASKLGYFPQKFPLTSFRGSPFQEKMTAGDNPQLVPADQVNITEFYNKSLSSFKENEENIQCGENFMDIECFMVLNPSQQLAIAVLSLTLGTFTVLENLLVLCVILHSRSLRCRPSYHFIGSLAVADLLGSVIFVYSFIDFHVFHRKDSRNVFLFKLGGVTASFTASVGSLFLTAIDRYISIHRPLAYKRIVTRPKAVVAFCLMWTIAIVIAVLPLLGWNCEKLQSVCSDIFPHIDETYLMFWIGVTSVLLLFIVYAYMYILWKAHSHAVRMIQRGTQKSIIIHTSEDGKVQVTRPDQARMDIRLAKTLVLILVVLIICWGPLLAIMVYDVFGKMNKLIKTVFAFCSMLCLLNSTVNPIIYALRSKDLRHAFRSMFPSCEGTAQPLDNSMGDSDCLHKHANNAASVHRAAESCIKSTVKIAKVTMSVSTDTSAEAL

[3] = molecular target: Cannabinoid receptor 2 (Homo sapiens) (UniProt P34972); assay: Antagonist activity at human CBR2 assessed as [35S]GTPgammaS binding at 10 uM by […] assay relative to control; assay type: functional; design: scale not given: the % may be the effect or the level left
Cannabinoid receptor 2 (Homo sapiens), sequence (P34972 whole entry): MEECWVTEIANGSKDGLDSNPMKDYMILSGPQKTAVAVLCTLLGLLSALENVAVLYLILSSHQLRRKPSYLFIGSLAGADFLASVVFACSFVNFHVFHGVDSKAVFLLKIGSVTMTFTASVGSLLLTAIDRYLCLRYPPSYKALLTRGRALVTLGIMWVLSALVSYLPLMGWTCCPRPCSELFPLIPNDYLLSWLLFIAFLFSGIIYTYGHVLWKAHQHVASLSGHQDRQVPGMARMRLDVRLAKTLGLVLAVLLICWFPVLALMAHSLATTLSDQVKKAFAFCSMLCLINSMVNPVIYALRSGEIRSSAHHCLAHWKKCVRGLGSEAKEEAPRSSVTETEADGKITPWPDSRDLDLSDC

[4] = molecular target: Cannabinoid receptor 2 (Homo sapiens) (UniProt P34972); assay: Agonist activity at CBR2 (unknown origin) assessed as [35S]GTPgammaS binding at 10 uM by […] assay relative to control; assay type: functional
[5] = molecular target: T2, Fatty-acid amide hydrolase 1 (Homo sapiens) (UniProt O00519); assay: Inhibition of human FAAH expressed in African green monkey COS-7 cell membranes using [3H]-AEA as substrate assessed as residual activity at 10 uM preincubated for 10 mins followed by substrate addition measured after 10 mins by liquid scintillation counting analysis relative to control
T2 sequence (whole entry): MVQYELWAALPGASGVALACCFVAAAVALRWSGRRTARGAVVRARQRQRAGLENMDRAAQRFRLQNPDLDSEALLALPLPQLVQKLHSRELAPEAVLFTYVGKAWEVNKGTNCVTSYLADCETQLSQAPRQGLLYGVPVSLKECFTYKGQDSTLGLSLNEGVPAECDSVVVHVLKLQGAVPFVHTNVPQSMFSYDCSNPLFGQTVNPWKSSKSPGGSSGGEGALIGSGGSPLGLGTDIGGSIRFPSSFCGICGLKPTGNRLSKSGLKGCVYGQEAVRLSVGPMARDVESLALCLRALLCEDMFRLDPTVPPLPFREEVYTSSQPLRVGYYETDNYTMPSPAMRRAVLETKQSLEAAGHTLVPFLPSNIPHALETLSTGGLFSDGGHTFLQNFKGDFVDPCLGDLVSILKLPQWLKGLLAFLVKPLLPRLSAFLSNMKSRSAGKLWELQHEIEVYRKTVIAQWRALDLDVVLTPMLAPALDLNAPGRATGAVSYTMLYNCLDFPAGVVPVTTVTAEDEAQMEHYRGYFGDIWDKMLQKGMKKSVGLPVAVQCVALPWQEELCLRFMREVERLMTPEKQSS
In short: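 Membranes of COS-7 cells overexpressing hFAAH, 1 μg protein per incubation. Substrate 20 μM AEA including 10 nM [3H]AEA (60 Ci/mmol). Compounds tested at 10 μM.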

[6] = molecular target: T3, Monoglyceride lipase (Homo sapiens) (UniProt Q99685); assay: Inhibition of human MGL expressed in […] cells using 2AG as substrate assessed as residual activity at 10 uM preincubated for 10 mins followed by substrate addition measured after 10 mins by HPLC analysis; assay type: cell-based
T3 sequence (whole entry): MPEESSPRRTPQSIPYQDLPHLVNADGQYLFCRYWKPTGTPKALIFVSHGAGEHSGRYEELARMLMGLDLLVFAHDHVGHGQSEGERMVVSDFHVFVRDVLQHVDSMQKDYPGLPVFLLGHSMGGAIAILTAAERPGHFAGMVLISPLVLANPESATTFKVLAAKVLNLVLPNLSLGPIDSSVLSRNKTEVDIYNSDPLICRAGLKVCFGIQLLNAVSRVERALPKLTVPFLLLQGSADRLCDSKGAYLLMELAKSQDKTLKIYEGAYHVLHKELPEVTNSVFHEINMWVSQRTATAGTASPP
In short: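 Lysates of HEK cells overexpressing hMGL, 2.5 μg protein per incubation, substrate at 50 μM. Compounds tested at 10 μM.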

[7] = molecular target: T4, Lysophosphatidylserine lipase ABHD12 (Homo sapiens) (UniProt Q8N2K0); assay: Inhibition of human ABHD12 expressed in […] cells using 2-AG as substrate assessed as glycerol liberation at 10 uM preincubated for 30 mins followed by 2-AG addition measured for 90 mins by fluorescent glycerol assay relative to control; assay type: cell-based; design: scale not given: the % may be the effect or the level left
T4 sequence (whole entry): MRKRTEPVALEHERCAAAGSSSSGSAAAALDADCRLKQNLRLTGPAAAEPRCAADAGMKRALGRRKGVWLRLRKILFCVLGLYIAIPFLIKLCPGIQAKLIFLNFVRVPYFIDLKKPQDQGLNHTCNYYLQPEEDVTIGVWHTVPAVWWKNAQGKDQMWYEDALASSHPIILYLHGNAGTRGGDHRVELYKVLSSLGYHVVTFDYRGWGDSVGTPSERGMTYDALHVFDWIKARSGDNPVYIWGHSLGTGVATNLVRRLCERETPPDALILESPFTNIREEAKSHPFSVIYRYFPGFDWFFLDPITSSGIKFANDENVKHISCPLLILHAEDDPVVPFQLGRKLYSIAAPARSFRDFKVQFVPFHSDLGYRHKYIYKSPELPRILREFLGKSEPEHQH
In short: (§2)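 Lysates of HEK293 cells transiently overexpressing hABHD6 or hABHD12, 0.3 μg protein/well. Pretreated 30 min with DMSO or compound, then 2-AG added (12.5 μM final). Glycerol release coupled enzymatically to H2O2-dependent resorufin formation; fluorescence (ex 530/em 590 nm) followed kinetically for 90 min.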

[8] = molecular target: T5, Monoacylglycerol lipase ABHD6 (Homo sapiens) (UniProt Q9BV23); assay: Inhibition of human ABHD6 expressed in […] cells using 2-AG as substrate assessed as glycerol liberation at 10 uM preincubated for 30 mins followed by 2-AG addition measured for 90 mins by fluorescent glycerol assay relative to control; assay type: cell-based; design: scale not given: the % may be the effect or the level left; in short: as §2
T5 sequence (whole entry): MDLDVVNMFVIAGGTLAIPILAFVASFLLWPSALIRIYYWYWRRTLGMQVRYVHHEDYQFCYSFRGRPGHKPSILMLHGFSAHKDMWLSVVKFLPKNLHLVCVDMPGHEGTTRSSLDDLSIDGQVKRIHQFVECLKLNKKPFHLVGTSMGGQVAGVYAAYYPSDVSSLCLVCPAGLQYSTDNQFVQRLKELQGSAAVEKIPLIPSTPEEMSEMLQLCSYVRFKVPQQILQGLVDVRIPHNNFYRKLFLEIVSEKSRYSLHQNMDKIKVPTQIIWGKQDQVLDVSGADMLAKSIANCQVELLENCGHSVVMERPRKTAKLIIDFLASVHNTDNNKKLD

[9] = molecular target: T1, G-protein coupled receptor 55; assay: Agonist activity at human GPR55 expressed in CHOK1 cells at 10 uM by pathHunter beta-arrestin assay relative to control; assay type: cell-based; conditions: CHO-K1; in short: as §1
[10] = molecular target: Cannabinoid receptor 1 (Homo sapiens) (UniProt P21554); assay: Antagonist activity at human CBR1 assessed as [35S]GTPgammaS binding at 10 uM by radiometric assay relative to control; design: scale not given: the % may be the effect or the level left
[11] = molecular target: T1, G-protein coupled receptor 55; assay: Agonist activity at human GPR55 expressed in HEK293 cells assessed as calcium signalling by fura 2-based digital epifluorescence microscopy; assay type: functional, cell-based
In short: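 HEK293 cells stably expressing GPR55, grown on poly-L-lysine coated glass coverslips and serum-starved overnight. Compounds applied by bath perfusion in HEPES-buffered saline at 30-32 °C. Single-cell fura 2 ratiometric imaging (350/380 nm) every 5 s. Peak responses pooled from 24 cells (12 random cells from each of two experiments) per concentration; EC50 with 95% CI from concentration-response curves. ARA-LPI used as reference agonist.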

[12] = molecular target: T5, Monoacylglycerol lipase ABHD6 (Homo sapiens); assay: Inhibition of human ABHD6 expressed in […] cells using 2-AG as substrate assessed as glycerol liberation at 1 uM preincubated for 30 mins followed by 2-AG addition measured for 90 mins by fluorescent glycerol assay relative to control; assay type: cell-based; design: scale not given: the % may be the effect or the level left; in short: as §2

T1 sequence (Q9Y2T6 whole entry): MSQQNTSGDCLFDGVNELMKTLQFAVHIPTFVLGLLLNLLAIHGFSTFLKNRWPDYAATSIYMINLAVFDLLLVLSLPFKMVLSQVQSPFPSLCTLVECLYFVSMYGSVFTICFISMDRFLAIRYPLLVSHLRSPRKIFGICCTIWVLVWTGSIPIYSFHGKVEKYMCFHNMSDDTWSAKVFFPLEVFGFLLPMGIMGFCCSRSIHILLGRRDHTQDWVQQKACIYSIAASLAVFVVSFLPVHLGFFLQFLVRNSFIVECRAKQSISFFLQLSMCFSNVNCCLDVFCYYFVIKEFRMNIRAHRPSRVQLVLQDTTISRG

Row | SMILES | Activity [1] [%] | Activity [2] [%] | Activity [3] [%] | Activity [4] [%] | Activity [5] [%] | Activity [6] [%] | Activity [7] [%] | Activity [8] [%] | Activity [9] [%] | Activity [10] [%] | EC50 [11] [nM] | Activity [12] [%]
1 | CC(=O)NS(=O)(=O)c1ccc(NC(=S)NC(=O)c2ccc(C(C)C)cc2)cc1 | 67 | 100 | 92 | 96 | 103 | 99 | 88 | 81 | 99 | 98 | – | –
2 | CN1CCN(S(=O)(=O)c2ccc(NC(=S)NC(=O)c3ccc(-c4ccccc4)cc3)cc2)CC1 | 148 | 101 | 95 | 101 | 101 | 97 | 81 | 76 | 218 | 91 | 218 | –
3 | CCCCC/C=C\C/C=C\C/C=C\C/C=C\CCCC(=O)OC[C@@H](O)COP(=O)(O)O[C@@H]1[C@@H](O)[C@H](O)[C@@H](O)[C@H](O)[C@@H]1O | – | – | – | – | – | – | – | – | – | – | 20.2 | –
4 | Cc1ccc(C(=O)NC(=S)Nc2ccc(S(=O)(=O)NC(C)C)cc2)c(Br)c1 | 70 | 103 | 100 | 88 | 97 | 89 | 74 | 59 | 105 | 88 | – | 106
5 | COc1ccc(C(=O)NC(=S)Nc2ccc(S(=O)(=O)NC(C)C)cc2)cc1 | 62 | 93 | 92 | 90 | 103 | 93 | 78 | 66 | 91 | 95 | – | 102
6 | CC(=O)NS(=O)(=O)c1ccc(NC(=S)NC(=O)c2cccc3ccccc23)cc1 | 66 | 96 | 97 | 94 | 107 | 98 | 82 | 88 | 99 | 101 | – | –

Further lines, results first:

Row | Activity [1] [%] | Activity [2] [%] | Activity [3] [%] | Activity [4] [%] | Activity [5] [%] | Activity [6] [%] | Activity [7] [%] | Activity [8] [%] | Activity [9] [%] | Activity [10] [%] | EC50 [11] [nM] | Activity [12] [%] | SMILES
7 | 91 | 96 | 100 | 90 | 95 | 104 | 83 | 97 | 134 | 78 | – | – | CCCCc1ccc(NS(=O)(=O)c2ccc(NC(=S)NC(=O)c3ccc(-c4ccccc4)cc3)cc2)cc1
8 | – | 95 | 105 | 100 | 92 | 96 | 72 | 74 | 176 | 80 | – | – | C=CCN(CC=C)S(=O)(=O)c1ccc(NC(=S)NC(=O)c2ccc(-c3ccccc3)cc2)cc1
9 | 158 | 93 | 101 | 94 | 89 | 105 | 82 | 93 | 231 | 84 | – | – | O=C(NC(=S)Nc1ccc(S(=O)(=O)Nc2ccc(Cl)cc2)cc1)c1ccc(-c2ccccc2)cc1
10 | 172 | 128 | 85 | 85 | 96 | 103 | 77 | 67 | 252 | 91 | 176 | 103 | CCCNS(=O)(=O)c1ccc(NC(=S)NC(=O)c2ccc(-c3ccccc3)cc2)cc1
11 | 197 | 97 | 83 | 93 | 106 | 97 | 86 | 86 | 291 | 94 | 5.6 | – | O=C(NC(=S)Nc1ccc(S(=O)(=O)NCc2ccccc2)cc1)c1ccc(-c2ccccc2)cc1
12 | – | 147 | 89 | 95 | 34 | 94 | 84 | 85 | 150 | 119 | – | – | NS(=O)(=O)c1ccc(NC(=S)NC(=O)c2ccc(-c3ccccc3)cc2)cc1
13 | 178 | 100 | 96 | 90 | 103 | 104 | 78 | 78 | 263 | 95 | 6.2 | – | O=C(NC(=S)Nc1ccc(S(=O)(=O)Nc2ccccc2)cc1)c1ccc(-c2ccccc2)cc1
14 | 101 | 105 | 96 | 90 | 54 | 93 | 74 | 79 | 148 | 96 | 55.7 | – | CN(C)S(=O)(=O)c1ccc(NC(=S)NC(=O)c2ccc(-c3ccccc3)cc2)cc1
